ChEMBL document CHEMBL1122356, “The antihypertensive and positive inotropic diterpene forskolin: effects of structural modifications on its activity” (J Med Chem, 1983)
Active and inactive are the calls of the source. The rule behind the calls is not given here.

Experiments:
Felis catus [1] = species: Felis catus; assay: Effective dose in cat was determined; format: functional
Procedure, shortened: (§1)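 Cats of either sex (3.0-4.5 kg) under chloralose anesthesia (70 mg/kg iv). Compounds were dissolved in propylene glycol (10 mg/mL stock), diluted in distilled water and injected iv via the femoral vein at 30, 100, 300, 500 and 1000 µg/kg, three animals per dose. Fall in mean arterial pressure (femoral artery transducer) was read at 10 min. ED20 was taken from log dose-response curves.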

Rattus norvegicus [2] = species: Rattus norvegicus; assay: Difference in systolic blood pressure observed prior to the first application and 2 hr after the fifth application to spontaneously hypertensive rats(SHR); format: functional, Artery
Procedure, shortened: (§2)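 Groups of six conscious male SH rats (Wistar-Okamoto origin, 250-300 g, 12-16 weeks; systolic pressure >160 mmHg) received 25 mg/kg po daily for 5 days as a 0.5% carboxymethylcellulose suspension, with vehicle controls. Systolic pressure was taken by tail-cuff after warming at 37-38 °C for 10 min, before the first dose and 2 h after each dose. Paired t test; only falls >15 mmHg with p < 0.05 were listed.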

Cavia porcellus [3] = species: Cavia porcellus; assay: Positive ionotropic activity (0.1x10E 6 g/mL) was determined in guinea pig; no significant activity; format: functional, organism-based
Rattus norvegicus [4] = species: Rattus norvegicus; assay: Difference in systolic blood pressure observed prior to the first application and 2 hr after the fifth application to spontaneously hypertensive rats (SHR); format: functional, Artery; procedure, shortened: as §2
Rattus norvegicus [5] = assay: Difference in systolic blood pressure observed prior to the first application and 2 hr after the fifth application at 5 mg/kg, po daily for 5 days to spontaneously hypertensive rats (SHR); format: functional, Artery
Procedure, shortened: (§3)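 Male SH rats (Wistar-Okamoto derived, 250-300 g, 12-16 weeks old) with systolic pressure above 160 mmHg, in groups of six. The dose was given orally once daily for 5 days as a suspension in 0.5% carboxymethylcellulose, and a vehicle control group was run. Systolic pressure was read by tail-cuff after 10 min warming at 37-38 °C, before dosing and 2 h post-dose. Paired Student's t test.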

Rattus norvegicus [6] = species: Rattus norvegicus; assay: Difference in systolic blood pressure observed prior to the first application and 2 hr after the fifth application to spontaneously hypertensive rats (SHR); NS denotes not significant; format: functional, organism-based; conditions: Artery
Rattus norvegicus [7] = assay: Difference in systolic blood pressure observed prior to the first application and 2 hr after the fifth application at 20 mg/kg, po daily for 5 days to spontaneously hypertensive rats (SHR); format: functional, Artery; procedure, shortened: as §3
Rattus norvegicus [8] = assay: Difference in systolic blood pressure observed prior to the first application and 2 hr after the fifth application at 10 mg/kg, po daily for 5 days to spontaneously hypertensive rats (SHR); format: functional, Artery; procedure, shortened: as §3
Felis catus [9] = assay: Percent fall in blood pressure, 10 min after intravenous administration at doses 500 ug/kg in cat; format: functional; procedure, shortened: as §1
Cavia porcellus [10] = species: Cavia porcellus; assay: Positive ionotropic activity determined as effective concentration in guinea pig; Range 6.8*10e-7 to 1.75x10E-6M; format: functional, organism-based
Felis catus [11] = assay: Percent fall in blood pressure, 10 min after intravenous administration at doses 300 ug/kg in cat; format: functional; procedure, shortened: as §1

| Compound | ED20 (Felis catus [1]) [mg/kg] | Activity (Cavia porcellus [3]) | Delta blood pressure (Rattus norvegicus [4]) [mmHg] | further results |
| --- | --- | --- | --- | --- |
| CC(=O)OC1C(O)[C@H]2C(C)(C)CC[C@H](O)C2(C)[C@@]2(O)C(=O)C[C@](C)(C=O)O[C@]12C (stereo not given in full) | > 0.5 |  |  | Delta blood pressure (Rattus norvegicus [2]): -22 mmHg |
| C=C[C@@]1(C)CC(=O)[C@@]23OS(=O)O[C@H]4CCC(C)(C)[C@H](C(O)C(OC(C)=O)[C@@]2(C)O1)C43C (stereo not given in full) | > 0.5 | no significant activity |  | Delta blood pressure (Rattus norvegicus [2]): -31 mmHg |
| C=C[C@@]1(C)CC(=O)[C@]2(O)C3(C)[C@@H](OC)CCC(C)(C)[C@@H]3C(OC(C)=O)C(O)[C@@]2(C)O1 (stereo not given in full) | > 0.5 | no significant activity | -25.3 |  |
| C=C[C@@]1(C)CC(=O)[C@]2(O)C3(C)[C@@H](OC(=O)C(C)(C)C)CCC(C)(C)[C@@H]3C(O)C(OC(=O)C(C)(C)C)[C@@]2(C)O1 (stereo not given in full) | > 0.5 |  |  | Delta blood pressure (Rattus norvegicus [2]): 0 mmHg |
| C=C[C@@]1(C)CC(=O)[C@]2(O)C3(C)[C@@H](O)CCC(C)(C)[C@@H]3C(O)C(OS(=O)(=O)c3ccc(C)cc3)[C@@]2(C)O1 (stereo not given in full) | > 0.5 | no significant activity |  | Delta blood pressure (Rattus norvegicus [2]): -27.3 mmHg |
| C=C[C@@]1(C)CC(=O)[C@]2(O)C3(C)[C@@H](O[Si](C)(C)C)CCC(C)(C)[C@@H]3C(O)C(OC(C)=O)[C@@]2(C)O1 (stereo not given in full) | > 0.5 |  |  | Delta blood pressure (Rattus norvegicus [2]): 0 mmHg |
| C=C[C@@]1(C)CC(=O)[C@]2(O)C3(C)[C@@H](O)CCC(C)(C)[C@@H]3C(O)C(OC(=O)OCC)[C@@]2(C)O1 (stereo not given in full) | > 0.5 | no significant activity | 0 |  |
| Nc1cc(N2CCCCC2)nc(N)[n+]1[O-] [MINOXIDIL] | > 0.5 | no significant activity |  | Delta blood pressure (Rattus norvegicus [5]): -51.2 mmHg |
| C=C[C@@]1(C)CC(=O)[C@@]23OC(=O)O[C@H]4CCC(C)(C)[C@H](C5OC(=O)OC5[C@@]2(C)O1)C43C (stereo not given in full) | > 0.5 | no significant activity | -23 |  |
| C=C[C@@]1(C)CC(=O)[C@]2(O)C3(C)[C@@H](OC(=O)Nc4ccccc4)CCC(C)(C)[C@@H]3C(O)C(OC(C)=O)[C@@]2(C)O1 (stereo not given in full) | > 0.5 |  |  | Delta blood pressure (Rattus norvegicus [6]): inactive |
| C=C[C@@]1(C)CC(=O)[C@]2(O)C3(C)[C@@H](OCc4ccccc4)CCC(C)(C)[C@@H]3C(O)C(OC(=O)C(C)(C)Br)[C@@]2(C)O1 (stereo not given in full) | > 0.5 |  |  | Delta blood pressure (Rattus norvegicus [2]): 0 mmHg |
| C=C[C@@]1(C)CC(=O)[C@]2(O)C3(C)[C@@H](O)CCC(C)(C)[C@@H]3C(OC(C)=O)C(OC(=O)CC)[C@@]2(C)O1 (stereo not given in full) | > 0.5 |  | 0 |  |
| C=C[C@@]1(C)CC(=O)[C@]2(O)C3(C)[C@@H](OC)CCC(C)(C)[C@@H]3C(O)C(OC(C)=O)[C@@]2(C)O1 (stereo not given in full) | > 0.5 | no significant activity | 0 |  |
| C=C[C@@]1(C)CC(=O)[C@]2(O)C3(C)[C@@H](OCCN(CC)CC)CCC(C)(C)[C@@H]3C(OC(C)=O)C(O)[C@@]2(C)O1.Cl (stereo not given in full) | > 0.5 | no significant activity | -26.7 |  |
| CN1CCN(CC(O)[C@@]2(C)CC(=O)[C@]3(O)C4(C)[C@@H](O)CCC(C)(C)[C@@H]4C(O)C(O)[C@@]3(C)O2)CC1.Cl.Cl (stereo not given in full) | > 0.5 | no significant activity |  | Delta blood pressure (Rattus norvegicus [6]): inactive |
| CC[C@@]1(C)CC(=O)[C@]2(O)C3(C)[C@@H](O)CCC(C)(C)[C@@H]3C(O)C(OC(C)=O)[C@@]2(C)O1 (stereo not given in full) | > 0.5 |  |  | Delta blood pressure (Rattus norvegicus [7]): -15.7 mmHg |
| C=C[C@@]1(C)CC(=O)[C@@]23OC(=O)O[C@H]4CCC(C)(C)[C@H](C(O)C(OC(C)=O)[C@@]2(C)O1)C43C (stereo not given in full) | > 0.5 | no significant activity | -16.7 |  |

| Compound | ED20 (Felis catus [1]) [mg/kg] | Activity (Cavia porcellus [3]) | Delta blood pressure (Rattus norvegicus [4]) [mmHg] | further results |
| --- | --- | --- | --- | --- |
| C=C[C@@]1(C)CC(=O)[C@]2(O)C3(C)C(=O)CCC(C)(C)[C@@H]3C(O)C(OC(C)=O)[C@@]2(C)O1 (stereo not given in full) | > 0.5 | no significant activity | 0 |  |
| C=C[C@@]1(C)CC(=O)[C@]2(O)C3(C)[C@@H](O)CCC(C)(C)[C@@H]3C(OC(=O)CC)C(O)[C@@]2(C)O1 (stereo not given in full) | > 0.5 |  |  | Delta blood pressure (Rattus norvegicus [7]): -26.33 mmHg |
| C=C[C@@]1(C)CC(=O)[C@]2(O)C3(C)[C@@H](O)CCC(C)(C)[C@@H]3C(O)C(OC(C)=O)[C@@]2(C)O1 (stereo not given in full) | 0.038 | no significant activity | -26 |  |
| C=C[C@@]1(C)CC(=O)[C@]2(O)C3(C)[C@@H](O)CCC(C)(C)[C@@H]3C(O)C(OC=O)[C@@]2(C)O1 (stereo not given in full) | > 0.5 | no significant activity | -23.7 |  |
| C=C[C@@]1(C)CC(=O)[C@]2(O)C3(C)[C@@H](O)CCC(C)(C)[C@@H]3C(O)C(OC(=O)N(CC)CC)[C@@]2(C)O1 (stereo not given in full) | > 0.5 | no significant activity | 0 |  |
| C=C[C@@]1(C)C[C@H](O)[C@]2(O)C3(C)[C@@H](O)CCC(C)(C)[C@@H]3C(O)C(O)[C@@]2(C)O1 (stereo not given in full) | > 0.5 | no significant activity |  | Delta blood pressure (Rattus norvegicus [8]): -19.3 mmHg |
| C=C[C@@]1(C)CC(=O)[C@]2(O)C3(C)[C@@H](O)CCC(C)(C)[C@@H]3C(O)C(OC(=O)CCC)[C@@]2(C)O1 (stereo not given in full) | > 0.5 | no significant activity | -19.7 |  |
| CC(=O)OC1C(O)[C@H]2C(C)(C)CC[C@H](O)C2(C)[C@@]2(O)C(=O)C[C@](C)(C3CO3)O[C@]12C (stereo not given in full) | > 0.5 |  |  | Delta blood pressure (Rattus norvegicus [2]): -22.67 mmHg |
| C=C[C@@]1(C)CC(=O)[C@]2(O)[C@@]3(C)[C@@H](O)CCC(C)(C)[C@@H]3[C@H](O)[C@H](O)[C@@]2(C)O1 | > 0.5 | no significant activity | -24.6 | Decrease in blood pressure (Felis catus [9]): 20% |
| C=C[C@@]1(C)CC(=O)[C@]2(O)C3(C)[C@@H](O)CCC(C)(C)[C@@H]3C(O)C(OC(=O)CC)[C@@]2(C)O1 (stereo not given in full) | > 0.5 |  | -25.3 |  |
| C=C[C@@]1(C)CC(=O)[C@]2(O)C3(C)[C@@H](O)CCC(C)(C)[C@@H]3C(OC(C)=O)C(O)[C@@]2(C)O1 (stereo not given in full) | > 0.5 | no significant activity | -28 | EC50 (Cavia porcellus [10]): 1090 nM; Decrease in blood pressure (Felis catus [11]): 20% |
| C=C[C@@]1(C)CC(=O)[C@@]23OS(=O)O[C@H]4CCC(C)(C)[C@H](C5OS(=O)OC5[C@@]2(C)O1)C43C (stereo not given in full) | > 0.5 | no significant activity |  | Delta blood pressure (Rattus norvegicus [2]): 0 mmHg |
| C=C[C@@]1(C)C[C@H](O)[C@]2(O)C3(C)[C@@H](O)CCC(C)(C)[C@@H]3C(O)C(OC(C)=O)[C@@]2(C)O1 (stereo not given in full) | > 0.5 |  | 0 |  |
| C=C[C@@]1(C)CC(=O)[C@@H]2C3(C)CCCC(C)(C)[C@@H]3C(O)C(OC(C)=O)[C@@]2(C)O1 (stereo not given in full) | > 0.5 | no significant activity | 0 |  |
| C=C[C@@]1(C)CC(=O)[C@]2(O)C3(C)[C@@H](O)CCC(C)(C)[C@@H]3C3OC(=O)OC3[C@@]2(C)O1 (stereo not given in full) | > 0.5 |  | -24.67 |  |
| C=C[C@@]1(C)CC(=O)[C@]2(O)C3(C)C(O)CCC(C)(C)[C@@H]3C(OC(C)=O)C(OC(C)=O)[C@@]2(C)O1 (stereo not given in full) | > 0.5 | no significant activity | -24.3 |  |
